Legend:
[1] = log KGSH for the rate k of glutathione (GSH) consumption in 1/s; type: functional
[2] = Partition coefficient (logP); type: physicochemical; conditions: octanol/water
Procedure, shortened: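 Micro shake-flask: buffered aqueous compound solution (pH 6.50) shaken with an equal volume of water-saturated 1-octanol at room temperature, 3 × 120 s. Centrifuged 14000g, 15 min. Aqueous phase analysed by RP-HPLC against the unshaken solution (methanol 30, 50 or 70 wt%, 1.0 mL/min, UV 254 nm). Run in duplicate, or quadruplicate if needed.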

[3] = log 1/anion production.; type: functional
L1210 [4] = assay: log 1/ID75 for the in vitro clonogenic L1210 assay with ID75 in umol/L; type: functional, Mus musculus
Fungi = assay: (§1) log 1/MIC for fungi in mmol/L; type: functional
[5] = Observed rate of hydrolysis (logKobs) (pH=4.0); type: ADME
Procedure, shortened: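 Hydrolysis followed by cyclic voltammetry at 20 °C in deaerated 0.1 M acetate buffers (pH 5.0–3.5) or 0.02 M NaH2PO4 (pH 3.5, 3.0), ionic strength 0.1 M (NaNO3). Decrease of the parent cathodic peak tracked over time. Pseudo-first-order kobs from linear regression of log concentration versus time.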

[6] = E1/2 for the half-wave potential at pH=7.0 in V57; type: ADME
B16 = assay: log 1/D125 or the dose (mmol/kg) to give 125%T/C ratio (B16) in vivo; type: functional, Mus musculus
L1210 [7] = assay: log 1/D125 for the dose (mmol/kg) to give 125%T/C ratio (L1210) in vivo; type: functional, Mus musculus
[8] = log 1/LD50 for LD50 (mmol/kg); type: ADME
[9] = Electrochemically observed pKa (pKred) of aziridines; type: physicochemical; conditions: read-out: pKred
Nucleic Acid = assay: (§2) DNA cross link ratio at pH=5.0 and 50 umol/L compound; type: functional
[10] = as §2; type: functional
[11] = HPLC capacity factor (logK); type: ADME
[12] = as §1; type: functional

SMILES: O=C1C=C(N2CC2)C(=O)C(N2CC2)=C1N1CC1 [TRIAZIQUONE]
- Log k GSH (s-1) [1]: -3.14
- logP [2]: 0.13
- Log 1/conc (mM min-1 L-1) [3]: 1.32
- Log 1/ID75 (uM L-1) (L1210 [4]): 2.72
- Log 1/MIC (mM L-1) (Fungi): 1.06
- Log Kobs [5]: -2.85
- E 1/2 [6]: -0.171
- Log 1/D125 (mM kg-1) (B16): 3.8
- Log 1/D125 (L1210) (mM kg-1) (L1210 [7]): 3.52
- Log 1/LD50 (mM kg-1) [8]: 2.66
- pKa [9]: 8

SMILES: CCC1=C(N2CC2)C(=O)C(Br)=C(N2CC2)C1=O
- Log k GSH (s-1) [1]: -3
- Log 1/conc (mM min-1 L-1) [3]: 2.42
- Log 1/ID75 (uM L-1) (L1210 [4]): 2.82
- Log 1/MIC (mM L-1) (Fungi): 1.57
- Log Kobs [5]: -4.3
- DNA cross-link ratio (Nucleic Acid): 0.15
- E 1/2 [6]: -0.21
- Log 1/D125 (mM kg-1) (B16): 2.6
- Log 1/D125 (L1210) (mM kg-1) (L1210 [7]): 1.41
- Log 1/LD50 (mM kg-1) [8]: 1.39
- pKa [9]: 8.8

SMILES: CC1=C(N2CC2C)C(=O)C(Br)=C(N2CC2C)C1=O (stereo not given)
- Log 1/conc (mM min-1 L-1) [3]: 2.5
- Log 1/ID75 (uM L-1) (L1210 [4]): 2.66
- Log 1/MIC (mM L-1) (Fungi): 1.01
- Log Kobs [5]: -3.85
- lnK [10]: 0.03
- E 1/2 [6]: -0.194
- Log 1/D125 (mM kg-1) (B16): 1.71
- Log 1/D125 (L1210) (mM kg-1) (L1210 [7]): 1.79
- Log 1/LD50 (mM kg-1) [8]: 1.59
- pKa [9]: 9.2

SMILES: NC(=O)OCCC1=C(N2CC2)C(=O)C(Br)=C(N2CC2)C1=O
- Log k GSH (s-1) [1]: -3.6
- Log 1/conc (mM min-1 L-1) [3]: 2.48
- Log 1/ID75 (uM L-1) (L1210 [4]): 2.45
- Log 1/MIC (mM L-1) (Fungi): 0.25
- Log Kobs [5]: -4.49
- E 1/2 [6]: -0.201
- Log 1/D125 (mM kg-1) (B16): 2.68
- Log 1/D125 (L1210) (mM kg-1) (L1210 [7]): 2
- Log 1/LD50 (mM kg-1) [8]: 1.05
- pKa [9]: 8.9

SMILES: COC(COC(N)=O)C1=C(N2CC2)C(=O)C(C)=C(N2CC2)C1=O (stereo not given) [CARBOQUONE]
- Log k GSH (s-1) [1]: -5.15
- logP [2]: -0.15
- Log 1/conc (mM min-1 L-1) [3]: 0.57
- Log 1/ID75 (uM L-1) (L1210 [4]): 1.05
- Log 1/MIC (mM L-1) (Fungi): -1.19
- Log Kobs [5]: -3.65
- DNA cross-link ratio (Nucleic Acid): 0.26
- E 1/2 [6]: -0.182
- Log 1/D125 (mM kg-1) (B16): 3.32
- Log K [11]: -0.438
- Log 1/D125 (L1210) (mM kg-1) (L1210 [7]): 3.21
- Log 1/LD50 (mM kg-1) [8]: 1.73
- pKa [9]: 8.6

SMILES: CC1=C(N2CC2C)C(=O)C(CCOC(N)=O)=C(N2CC2C)C1=O (stereo not given)
- Log 1/conc (mM min-1 L-1) [3]: 0.56
- Log Kobs [5]: -3.67
- DNA cross-link ratio (Nucleic Acid): 0.13
- E 1/2 [6]: -0.235
- Log 1/D125 (mM kg-1) (B16): 2.31
- Log 1/D125 (L1210) (mM kg-1) (L1210 [7]): 1.89
- pKa [9]: 9.7

SMILES: O=C1C(F)=C(N2CC2)C(=O)C(N2CC2)=C1N1CC1
- Log k GSH (s-1) [1]: -2.24
- Log 1/conc (mM min-1 L-1) [3]: 1.72
- Log 1/ID75 (uM L-1) (L1210 [4]): 2.32
- Log 1/MIC (mM L-1) (Fungi): 1.79
- Log Kobs [5]: -3.75
- DNA cross-link ratio (Nucleic Acid): 0.17
- E 1/2 [6]: -0.171
- Log 1/D125 (L1210) (mM kg-1) (L1210 [7]): 1.95
- Log 1/LD50 (mM kg-1) [8]: 1.62
- pKa [9]: 7.8

SMILES: CCC1=C(N2CC2)C(=O)C(C)=C(N2CC2)C1=O
- Log k GSH (s-1) [1]: -5
- Log 1/conc (mM min-1 L-1) [3]: 0.87
- Log 1/MIC (mM L-1) (Fungi): 0.77
- Log Kobs [5]: -3.59
- DNA cross-link ratio (Nucleic Acid): 0.23
- E 1/2 [6]: -0.227
- Log 1/D125 (mM kg-1) (B16): 3.25
- Log K [11]: 0.291
- Log 1/LD50 (mM kg-1) [8]: 1.46
- pKa [9]: 8.7

SMILES: CC1=C(N2CC2)C(=O)C(CCOC(N)=O)=C(N2CC2)C1=O
- Log k GSH (s-1) [1]: -4.92
- Log 1/conc (mM min-1 L-1) [3]: 1.02
- Log 1/ID75 (uM L-1) (L1210 [4]): 1.82
- Log Kobs [5]: -4.05
- DNA cross-link ratio (Nucleic Acid): 0.27
- E 1/2 [6]: -0.213
- Log 1/D125 (mM kg-1) (B16): 3.49
- Log 1/D125 (L1210) (mM kg-1) (L1210 [7]): 2.86
- Log 1/LD50 (mM kg-1) [8]: 1.99
- pKa [9]: 8.9

SMILES: CCOC(=O)NC1=C(N2CC2)C(=O)C(NC(=O)OCC)=C(N2CC2)C1=O [DIAZIQUONE]
- Log k GSH (s-1) [1]: -4.64
- logP [2]: 0.04
- Log 1/conc (mM min-1 L-1) [3]: 1.56
- Log 1/ID75 (uM L-1) (L1210 [4]): -0.57
- Log 1/MIC (mM L-1) (Fungi): -0.29
- Log Kobs [5]: -4.25
- DNA cross-link ratio (Nucleic Acid): 0.14
- E 1/2 [6]: -0.149
- Log 1/D125 (mM kg-1) (B16): 2.32
- Log K [11]: -0.48
- Log 1/D125 (L1210) (mM kg-1) (L1210 [7]): 2.26
- Log 1/LD50 (mM kg-1) [8]: 1.54
- pKa [9]: 8.3

SMILES: O=C1C=C(N2CC2)C(=O)C=C1N1CC1
- Log k GSH (s-1) [1]: -3.24
- logP [2]: 0.18
- Log 1/conc (mM min-1 L-1) [3]: 2.09
- Log 1/ID75 (uM L-1) (L1210 [4]): 1.68
- Log 1/MIC (mM L-1) (Fungi): 2.58
- Log Kobs [5]: -2.57
- DNA cross-link ratio (Nucleic Acid): 0.29
- E 1/2 [6]: -0.105
- Log 1/D125 (mM kg-1) (B16): 3.16
- Log 1/D125 (L1210) (mM kg-1) (L1210 [7]): 2.77
- Log 1/LD50 (mM kg-1) [8]: 1.8
- pKa [9]: 7.5

SMILES: CCOC(=O)NC1=C(N2CC2C)C(=O)C(NC(=O)OCC)=C(N2CC2C)C1=O (stereo not given)
- Log 1/conc (mM min-1 L-1) [3]: 1.26
- Log Kobs [5]: -3.57
- DNA cross-link ratio (Nucleic Acid): 0.02
- E 1/2 [6]: -0.145
- Log 1/D125 (mM kg-1) (B16): 1.94
- Log 1/D125 (L1210) (mM kg-1) (L1210 [7]): 1.59
- Log 1/LD50 (mM kg-1) [8]: 0.69
- pKa [9]: 8.5

SMILES: O=C1C(Br)=C(N2CC2)C(=O)C(Br)=C1N1CC1
- Log 1/conc (mM min-1 L-1) [3]: 2.87
- Log 1/ID75 (uM L-1) (L1210 [4]): 0.35
- Log Kobs [5]: -4.7
- Log K [11]: 0.474
- Log 1/MIC (mM L-1) [12]: 1.54
